Source: ChEMBL document CHEMBL2034814, “Synthesis and evaluation of γ-lactam analogs of PGE₂ as EP4 and EP2/EP4 agonists” (Bioorg Med Chem, 2012)

Assays:
[1] = target: T1, Prostaglandin E2 receptor EP1 subtype (Mus musculus, UniProt P35375); test: Displacement of [3H]PGE2 from mouse EP1 receptor expressed in CHO cells after 20 mins by scintillation counting; assay type: cell-based
T1 sequence (P35375 whole entry): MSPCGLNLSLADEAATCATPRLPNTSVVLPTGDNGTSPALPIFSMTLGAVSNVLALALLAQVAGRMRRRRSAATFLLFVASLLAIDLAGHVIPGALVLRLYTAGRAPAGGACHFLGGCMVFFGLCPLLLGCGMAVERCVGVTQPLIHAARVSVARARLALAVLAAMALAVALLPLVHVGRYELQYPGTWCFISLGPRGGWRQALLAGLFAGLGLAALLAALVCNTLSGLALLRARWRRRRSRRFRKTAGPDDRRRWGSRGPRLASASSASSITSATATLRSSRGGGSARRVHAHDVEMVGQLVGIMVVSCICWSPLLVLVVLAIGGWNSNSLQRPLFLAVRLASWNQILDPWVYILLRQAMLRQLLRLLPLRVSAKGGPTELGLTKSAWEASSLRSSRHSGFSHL

[2] = target: Prostaglandin E2 receptor EP2 subtype (Mus musculus, UniProt Q62053); test: Displacement of [3H]PGE2 from mouse EP2 receptor expressed in CHO cells after 60 mins by scintillation counting; assay type: cell-based
[3] = target: T2, Prostaglandin E2 receptor EP3 subtype (Mus musculus, UniProt P30557); test: Displacement of [3H]PGE2 from mouse EP3 receptor expressed in CHO cells after 60 mins by scintillation counting; assay type: cell-based
T2 sequence (P30557 whole entry): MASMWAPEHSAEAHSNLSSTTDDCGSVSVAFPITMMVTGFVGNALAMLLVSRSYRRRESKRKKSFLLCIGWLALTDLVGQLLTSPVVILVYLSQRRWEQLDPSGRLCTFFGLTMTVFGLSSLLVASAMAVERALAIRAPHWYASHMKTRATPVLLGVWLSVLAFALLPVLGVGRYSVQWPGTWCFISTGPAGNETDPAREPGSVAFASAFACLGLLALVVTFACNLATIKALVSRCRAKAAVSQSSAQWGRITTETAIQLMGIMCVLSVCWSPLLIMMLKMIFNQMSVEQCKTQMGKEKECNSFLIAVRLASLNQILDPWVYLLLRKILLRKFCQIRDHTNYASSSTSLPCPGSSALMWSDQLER

[4] = target: Prostaglandin E2 receptor EP4 subtype (Mus musculus, UniProt P32240); test: Displacement of [3H]PGE2 from mouse EP4 receptor expressed in CHO cells after 60 mins by scintillation counting; assay type: cell-based
[5] = target: Prostaglandin E2 receptor EP2 subtype (Rattus norvegicus, UniProt Q62928); test: Agonist activity at rat EP2 receptor expressed in CHO cells assessed as cAMP production after 10 mins by radioimmunoassay; assay type: functional, cell-based
How it was run: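 CHO cells expressing rat EP2 receptor, seeded 1 × 10^5 cells/well and grown 2 days; washed, incubated 10 min at 37 °C in MEM with 2 µM diclofenac, then preincubated 10 min in assay medium with 1% BSA. Compound added, 10 min at 37 °C, stopped with ice-cold 10% trichloroacetic acid; cAMP measured by radioimmunoassay.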

[6] = target: Prostaglandin E2 receptor EP4 subtype (Rattus norvegicus, UniProt P43114); test: Agonist activity at rat EP4 receptor expressed in CHO cells assessed as cAMP production after 10 mins by radioimmunoassay; assay type: functional, cell-based
Rattus norvegicus [7] = test: Induction of bone fracture healing in CrJ:CD(SD)IGS rat assessed as breaking strength of fractured fibulae at 1 ug/kg administered tropically as PLGA microsphere formulation measured after 17 days relative to control; assay type: functional
How it was run: (§1)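 Male Sprague–Dawley rats, 8 weeks old. Under sodium pentobarbital (30–50 mg/kg) the left fibula midshaft was exposed and cut. Compound in PLGA microspheres injected topically at the fracture. At 17 days fibulae removed for three-point destructive bending; breaking strength expressed as % of the mean of nonfractured fibulae from intact rats, with vehicle-treated fractured controls.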

Rattus norvegicus [8] = test: Induction of bone fracture healing in CrJ:CD(SD)IGS rat assessed as breaking strength of fractured fibulae at 3 ug/kg administered tropically as PLGA microsphere formulation measured after 17 days relative to control; assay type: functional; how it was run: as §1
Rattus norvegicus [9] = test: Induction of bone fracture healing in CrJ:CD(SD)IGS rat assessed as breaking strength of fractured fibulae at 10 ug/kg administered tropically as PLGA microsphere formulation measured after 17 days relative to control; assay type: functional; how it was run: as §1
Rattus norvegicus [10] = test: Induction of bone fracture healing in CrJ:CD(SD)IGS rat assessed as breaking strength of fractured fibulae at 30 ug/kg administered tropically as PLGA microsphere formulation measured after 17 days relative to control; assay type: functional; how it was run: as §1
Rattus norvegicus [11] = test: Induction of bone fracture healing in CrJ:CD(SD)IGS rat assessed as breaking strength of fractured fibulae administered tropically as PLGA microsphere formulation measured after 17 days relative to control; assay type: functional, organism-based; how it was run: as §1
[12] = Drug release from PLGA microsphere assessed as compound remaining in microsphere at 100 ug/ml after 7 days; assay type: physicochemical; conditions: 168 h
[13] = Drug release from PLGA microsphere assessed as compound remaining in microsphere at 100 ug/ml after 14 days; assay type: physicochemical; conditions: 336 h
[14] = Drug release from PLGA microsphere assessed as compound remaining in microsphere at 100 ug/ml after 21 days; assay type: physicochemical; conditions: 504 h
[15] = Drug release from PLGA microsphere assessed as compound remaining in microsphere at 100 ug/ml after 28 days; assay type: physicochemical; conditions: 672 h
Rattus norvegicus [16] = test: Induction of bone fracture healing in CrJ:CD(SD)IGS rat assessed as breaking strength of fractured fibulae at 100 ug/kg administered tropically as PLGA microsphere formulation measured after 17 days relative to control; assay type: functional; how it was run: as §1
Rattus norvegicus [17] = test: Induction of bone fracture healing in CrJ:CD(SD)IGS rat assessed as breaking strength of fractured fibulae at 300 ug/kg administered tropically as PLGA microsphere formulation measured after 17 days relative to control; assay type: functional; how it was run: as §1

Prostaglandin E2 receptor EP4 subtype (Rattus norvegicus, UniProt P43114), sequence (P43114 whole entry): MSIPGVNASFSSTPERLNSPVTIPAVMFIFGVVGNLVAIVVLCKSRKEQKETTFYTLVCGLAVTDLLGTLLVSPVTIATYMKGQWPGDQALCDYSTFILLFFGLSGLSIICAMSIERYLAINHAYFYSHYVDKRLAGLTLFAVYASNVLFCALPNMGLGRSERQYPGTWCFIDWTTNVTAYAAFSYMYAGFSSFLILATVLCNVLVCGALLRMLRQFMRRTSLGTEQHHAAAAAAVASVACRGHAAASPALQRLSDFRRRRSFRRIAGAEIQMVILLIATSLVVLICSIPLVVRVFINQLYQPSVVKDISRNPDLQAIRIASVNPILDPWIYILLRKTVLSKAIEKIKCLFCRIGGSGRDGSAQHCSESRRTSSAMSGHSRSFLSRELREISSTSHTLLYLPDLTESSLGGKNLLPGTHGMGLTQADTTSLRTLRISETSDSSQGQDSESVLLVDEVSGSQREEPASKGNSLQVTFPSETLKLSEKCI
Prostaglandin E2 receptor EP4 subtype (Mus musculus, UniProt P32240), sequence (P32240 whole entry): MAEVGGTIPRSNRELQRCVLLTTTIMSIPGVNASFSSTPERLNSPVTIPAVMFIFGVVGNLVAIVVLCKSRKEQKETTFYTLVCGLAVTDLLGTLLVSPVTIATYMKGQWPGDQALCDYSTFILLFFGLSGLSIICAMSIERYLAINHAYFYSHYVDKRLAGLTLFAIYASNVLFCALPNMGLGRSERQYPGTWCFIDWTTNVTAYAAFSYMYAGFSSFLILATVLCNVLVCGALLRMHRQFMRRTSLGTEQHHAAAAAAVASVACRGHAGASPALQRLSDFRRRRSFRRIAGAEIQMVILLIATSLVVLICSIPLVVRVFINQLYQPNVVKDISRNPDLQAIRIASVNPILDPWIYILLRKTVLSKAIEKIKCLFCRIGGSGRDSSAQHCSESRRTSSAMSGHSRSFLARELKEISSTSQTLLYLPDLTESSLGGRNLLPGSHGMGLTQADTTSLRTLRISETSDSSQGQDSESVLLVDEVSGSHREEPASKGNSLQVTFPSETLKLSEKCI
Prostaglandin E2 receptor EP2 subtype (Rattus norvegicus, UniProt Q62928), sequence (Q62928 whole entry): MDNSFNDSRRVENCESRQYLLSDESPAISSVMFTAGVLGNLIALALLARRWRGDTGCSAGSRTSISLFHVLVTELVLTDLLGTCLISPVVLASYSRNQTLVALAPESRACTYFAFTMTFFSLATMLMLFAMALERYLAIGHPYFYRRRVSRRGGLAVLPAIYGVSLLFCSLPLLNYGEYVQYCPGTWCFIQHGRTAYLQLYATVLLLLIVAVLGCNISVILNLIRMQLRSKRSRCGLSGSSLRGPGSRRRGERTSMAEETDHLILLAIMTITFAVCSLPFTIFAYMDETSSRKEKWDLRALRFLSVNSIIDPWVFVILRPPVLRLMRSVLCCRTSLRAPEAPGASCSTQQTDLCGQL
Prostaglandin E2 receptor EP2 subtype (Mus musculus, UniProt Q62053), sequence (Q62053 whole entry): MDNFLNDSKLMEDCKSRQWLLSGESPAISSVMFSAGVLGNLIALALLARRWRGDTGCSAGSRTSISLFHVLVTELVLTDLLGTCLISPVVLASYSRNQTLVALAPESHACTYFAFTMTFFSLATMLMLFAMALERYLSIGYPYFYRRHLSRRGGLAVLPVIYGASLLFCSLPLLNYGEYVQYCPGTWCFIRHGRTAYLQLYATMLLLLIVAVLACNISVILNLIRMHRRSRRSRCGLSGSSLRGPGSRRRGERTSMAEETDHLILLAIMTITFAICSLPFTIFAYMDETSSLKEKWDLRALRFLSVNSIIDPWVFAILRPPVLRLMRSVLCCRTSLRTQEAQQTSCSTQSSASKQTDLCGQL

| Ki [1] | Ki [2] | Ki [3] | Ki [4] | EC50 [5] | EC50 [6] | Activity [12] | Activity [13] | Activity [14] | Activity [15] | Compound | Activity (Rattus norvegicus [7]) | Activity (Rattus norvegicus [8]) | Activity (Rattus norvegicus [9]) | Activity (Rattus norvegicus [10]) | Activity (Rattus norvegicus [11]) | Activity (Rattus norvegicus [16]) | Activity (Rattus norvegicus [17]) |
| --- | --- | --- | --- | --- | --- | --- | --- | --- | --- | --- | --- | --- | --- | --- | --- | --- | --- |
| 2500 nM | 1.5 nM | > 10000 nM | 0.35 nM | 1400 nM | 21 nM |  |  |  |  | Cc1ccc(-c2cccc(C[C@H](O)/C=C/[C@H]3CCC(=O)N3CCSc3nc(C(=O)O)cs3)c2)cc1C |  |  |  |  |  |  |  |
| > 10000 nM | 2100 nM | > 10000 nM | 0.6 nM |  | 96 nM |  |  |  |  | O=C(O)CCCSCCN1C(=O)CC[C@@H]1/C=C/[C@@H](O)Cc1cccc(-c2ccc3ccccc3c2)c1 |  |  |  |  |  |  |  |
| > 10000 nM | 28 nM | > 10000 nM | 0.12 nM | 1600 nM | 2.2 nM |  |  |  |  | O=C(O)c1csc(SCCN2C(=O)CC[C@@H]2/C=C/[C@@H](O)Cc2cccc(-c3nc4ccccc4o3)c2)n1 |  |  |  |  |  |  |  |
| 6100 nM | 2 nM | > 10000 nM | 0.43 nM | 380 nM | 15 nM |  |  |  |  | Cc1ccc(-c2cccc(C[C@H](O)/C=C/[C@H]3CCC(=O)N3CCSc3nc(C(=O)O)cs3)c2)cc1 |  |  |  |  |  |  |  |
| > 10000 nM | > 10000 nM | > 10000 nM | 28 nM |  | 46 nM |  |  |  |  | O=C(O)CCCSCCN1C(=O)CC[C@@H]1/C=C/[C@@H](O)Cc1cccc(OCc2ccncc2)c1 |  |  |  |  |  |  |  |
| 5400 nM | 9.2 nM | > 10000 nM | 1.7 nM | 4600 nM | 15 nM |  |  |  |  | COc1ccc(-c2cccc(C[C@H](O)/C=C/[C@H]3CCC(=O)N3CCSc3nc(C(=O)O)cs3)c2)cc1 |  |  |  |  |  |  |  |
| 7100 nM | > 10000 nM | > 10000 nM | 4.4 nM |  | 28 nM |  |  |  |  | O=C(O)CCCSCCN1C(=O)CC[C@@H]1/C=C/[C@@H](O)Cc1cccc(N2Cc3ccccc3C2)c1 |  |  |  |  |  |  |  |
| 2400 nM | 23 nM | > 10000 nM | 3.5 nM | > 10000 nM | 160 nM |  |  |  |  | Cc1ccc(-c2cccc(C[C@H](O)/C=C/[C@H]3CCC(=O)N3CCSc3nc(C(=O)O)cs3)c2)c(C)c1 |  |  |  |  |  |  |  |
| 680 nM | 22 nM | > 10000 nM | 0.25 nM | > 10000 nM | 9.7 nM |  |  |  |  | O=C(O)c1csc(SCCN2C(=O)CC[C@@H]2/C=C/[C@@H](O)Cc2cccc(-c3nc4cc(Cl)ccc4s3)c2)n1 |  |  |  |  |  |  |  |
| 2700 nM | 2.1 nM | 1700 nM | 0.12 nM | 1500 nM | 5.3 nM | 95.7% | 88.6% | 80.1% | 60.8% | O=C(O)c1csc(SCCN2C(=O)CC[C@@H]2/C=C/[C@@H](O)Cc2cccc(-c3cc4ccccc4o3)c2)n1 | 76.1% | 83.3% | 104.2% | 116.6% | Dose-dependent effect |  |  |
| 200 nM | 56 nM | > 10000 nM | 0.16 nM | 3200 nM | 1.6 nM | 100% | 95% | 86.6% | 87.6% | Cc1ccc2nc(-c3cccc(C[C@H](O)/C=C/[C@H]4CCC(=O)N4CCSc4nc(C(=O)O)cs4)c3)oc2c1 |  | 84.4% | 87.1% | 71.6% | Dose-dependent effect | 124.6% | 167.4% |
| 5000 nM | 1700 nM | > 10000 nM | 0.2 nM |  | 13 nM |  |  |  |  | O=C(O)CCCSCCN1C(=O)CC[C@@H]1/C=C/[C@@H](O)Cc1cccc(-c2nc3ccccc3o2)c1 |  |  |  |  |  |  |  |
| 7700 nM | 22 nM | > 10000 nM | 0.21 nM | 8500 nM | 28 nM |  |  |  |  | Cc1cccc2oc(-c3cccc(C[C@H](O)/C=C/[C@H]4CCC(=O)N4CCSc4nc(C(=O)O)cs4)c3)nc12 |  |  |  |  |  |  |  |
| > 10000 nM | 720 nM | > 10000 nM | 0.36 nM |  | 3.2 nM |  |  |  |  | O=C(O)CCCSCCN1C(=O)CC[C@@H]1/C=C/[C@@H](O)Cc1cccc(-c2nc3ccccc3s2)c1 |  |  |  |  |  |  |  |
| > 10000 nM | > 10000 nM | > 10000 nM | 0.89 nM |  | 0.61 nM |  |  |  |  | O=C(O)CCCSCCN1C(=O)CC[C@@H]1/C=C/[C@@H](O)Cc1cccc(OCc2ccccn2)c1 |  |  |  |  |  |  |  |
| > 10000 nM | 6100 nM | > 10000 nM | 4.8 nM |  | 86 nM |  |  |  |  | O=C(O)CCCSCCN1C(=O)CC[C@@H]1/C=C/[C@@H](O)Cc1cccc(-c2ccccn2)c1 |  |  |  |  |  |  |  |
| > 10000 nM | > 10000 nM | > 10000 nM | 1.1 nM |  | 52 nM |  |  |  |  | O=C(O)CCCSCCN1C(=O)CC[C@@H]1/C=C/[C@@H](O)Cc1cccc(-c2ccccc2)c1 |  |  |  |  |  |  |  |
|  |  |  |  |  | 5.7 nM |  |  |  |  | Cc1cccc(C[C@H](O)/C=C/[C@H]2CCC(=O)N2CCSCCCC(=O)O)c1 |  |  |  |  |  |  |  |
| > 10000 nM | > 10000 nM | > 10000 nM | 4.7 nM |  | 19 nM |  |  |  |  | O=C(O)CCCSCCN1C(=O)CC[C@@H]1/C=C/[C@@H](O)Cc1cccc(OCc2cccnc2)c1 |  |  |  |  |  |  |  |
| 650 nM | 67 nM | > 10000 nM | 0.2 nM | > 10000 nM | 4.9 nM |  |  |  |  | O=C(O)c1csc(SCCN2C(=O)CC[C@@H]2/C=C/[C@@H](O)Cc2cccc(-c3nc4cc(Cl)ccc4o3)c2)n1 |  |  |  |  |  |  |  |
| 3200 nM | 24 nM | > 10000 nM | 0.15 nM | > 10000 nM | 7.7 nM |  |  |  |  | Cc1cc(C)c2oc(-c3cccc(C[C@H](O)/C=C/[C@H]4CCC(=O)N4CCSc4nc(C(=O)O)cs4)c3)nc2c1 |  |  |  |  |  |  |  |
| 8000 nM | 15 nM | > 10000 nM | 0.19 nM | 2700 nM | 13 nM |  |  |  |  | O=C(O)c1csc(SCCN2C(=O)CC[C@@H]2/C=C/[C@@H](O)Cc2cccc(-c3nc4ccccc4s3)c2)n1 |  |  |  |  |  |  |  |
| > 10000 nM | 3500 nM | > 10000 nM | 0.28 nM |  | 85 nM |  |  |  |  | O=C(O)CCCSCCN1C(=O)CC[C@@H]1/C=C/[C@@H](O)Cc1cccc(-c2ccc3[nH]ccc3c2)c1 |  |  |  |  |  |  |  |
